Results on 23 compounds are retold here after ChEMBL document CHEMBL5376016, “Synthesis of novel rapanone derivatives via organocatalytic reductive C-alkylation: biological evaluation of antioxidant properties, in vivo zebrafish embryo toxicity, and docking studies” (RSC Med Chem, 2024).

The term IC50 denotes the point on the concentration scale where inhibition reaches its midpoint.

A short description of series [1]: Acute toxicity in zebrafish embryo assessed as hatching rate at 20 to 160 uM measured after 48 hrs post fertilization relative to control. Details: species or system Danio rerio. As to conditions: in vivo, dose 20-160 µM. A digest of the protocol: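 Controls were water and water with 0.5% DMSO. Incubation at 26.8 ± 1 °C, 20 embryos per well. Hatching scored over 0–96 hpf under an inverted microscope. Triplicate, three independent experiments; mean ± SD; ANOVA.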

A short description of series [2]: Antioxidant activity assessed as ABTS radical scavenging activity after 6 mins by spectrophotometric analysis relative to control. The format is functional. Details: concentration or dose not given beside the values.
The nature of series [3]: Acute toxicity in zebrafish embryo assessed as morphological changes at upto 160 uM measured after 48 hrs post fertilization relative to control. Details: species or system Danio rerio. As to conditions: in vivo. The method in brief: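 Wild-type Danio rerio embryos were exposed in milli-Q water with compound dissolved in DMSO (≤0.25 v/v final). Controls were milli-Q water and water with DMSO. Embryos were held at 26.8 ± 1 °C and scored by inverted microscope at 24–96 hpf, after exposure at 160 µM, for bent spine, yolk sac edema, pericardial edema, short tail and bent tail.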

Series [4] is described as follows: Antioxidant activity assessed as DPPH radical scavenging activity after 30 mins by spectrophotometric analysis relative to control. The format is functional. More on the design: concentration or dose not given beside the values. A digest of the protocol: (§1)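 Ascorbic acid was the reference standard. For DPPH, 0.2 mM DPPH in methanol was kept in the dark, mixed with compound at 5–160 µM (DMSO stock), and incubated 30 min in the dark at room temperature, then A517 was read. %RSA = (Ac−As)/Ac×100. Triplicate runs; IC50 taken from the plot of % scavenging versus concentration.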
In general terms: DPPH is a stable violet radical that fades when it is reduced.

A short description of series [5]: Antioxidant activity assessed as ABTS radical scavenging activity after 6 mins by spectrophotometric analysis. It is filed as functional.
A short description of series [6]: Acute toxicity in zebrafish embryo assessed as survival rate at 160 uM measured after 96 hrs post fertilization relative to control. Details: species or system Danio rerio. As to conditions: in vivo. A digest of the protocol:
(§2)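 Lethality endpoints were coagulation and absence of heartbeat, checked by inverted microscope. Survival was compared with untreated embryos across three independent experiments; mean ± SD, ANOVA.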

Series [7] in a line: Acute toxicity in zebrafish embryo assessed as survival rate at 20 uM measured after 96 hrs post fertilization relative to control. Details: species or system Danio rerio. As to conditions: in vivo. The method in brief:
as §2

A short description of series [8]: Acute toxicity in zebrafish embryo assessed as survival rate at 96 hrs post fertilization relative to control. Details: species or system Danio rerio; concentration or dose not given beside the values. As to conditions: in vivo. The method in brief:
as §2

The nature of series [9]: Antioxidant activity assessed as DPPH radical scavenging activity after 30 mins by spectrophotometric analysis. It is filed as functional. The method in brief:
as §1

Consider `CCCCCCCCCCCC1=C(O)C(=O)C(Cc2c(OC)cc(OC)cc2OC)=C(O)C1=O`, for which the Activity was 75.66% in series [1], 80.2% in series [2], “Non-Toxic” in [3] and 71.1% in series [4]. Also, the IC50 in series [5] came out at 2.6 µM; in series [9], 3.07 µM. Moreover, the survival at 96 h, 160 µM in series [6] was found to be 70%. Moreover, in series [7], the survival at 96 h, 20 µM turned out to be 52%. The survival at 96 h in series [8] (read-out: Activity) turned out to be 70%.
On to `CCCCCCCCCCCC1=C(O)C(=O)C(Cc2ccc(C#N)cc2)=C(O)C1=O`, for which the Activity was 51.33% in series [1], 52.1% in series [2], “Non-Toxic” in series [3] and 50.3% in series [4]. Further, the figures for the IC50 in series [5] and in [9] were 5.15 µM and 4.58 µM, respectively. Besides, the survival at 96 h in [8] (read-out: Survival) was above 90%.
With `CCCCCCCCCCCC1=C(O)C(=O)C(Cc2ccc(Cl)c(Cl)c2)=C(O)C1=O`, the Activity in [1] is 51.33%; in series [2] it was 52.1%; in series [3], “Non-Toxic”; in series [4] it was 50.3%. Further, the 50% inhibitory concentration (IC50) in series [5] stood at 5.09 µM; in series [9], 4.87 µM. The survival at 96 h in series [8] (read-out: Survival) was above 90%.
Consider `CCCCCCCCCCCC1=C(O)C(=O)C(Cc2ccc(O)cc2)=C(O)C1=O`, for which the Activity in [1] was 75.66%; in series [2] it was 75.1%; in series [3] it was “Non-Toxic”; in [4], 80%. The IC50 in series [5] amounted to 2.7 µM; in series [9] it was 2.83 µM. Moreover, the survival at 96 h, 160 µM in series [6] amounted to 70%. In addition, the survival at 96 h, 20 µM in series [7] was found to be 52%. For the same compound, the survival at 96 h in [8] (read-out: Activity) turned out to be 70%.
On to `CCCCCCCCCCCC1=C(O)C(=O)C(Cc2ccccc2Br)=C(O)C1=O`, for which the Activity was 51.33% in [1], 52.1% in [2], “Non-Toxic” in series [3] and 50.3% in [4]. In addition, the half-maximal inhibitory concentration (IC50) in series [5] came out at 5.54 µM; in series [9] it was 4.57 µM. For the same compound, the survival at 96 h in series [8] (read-out: Survival) was above 90%.
Turning to `O=C1O[C@H]([C@@H](O)CO)C(O)=C1O` [ASCORBIC ACID], the values for the Activity in series [2] and in series [4] were 91.1% and 90.2%, respectively. Besides, the figures for the IC50 in series [5] and in [9] were 1.42 µM and 1.87 µM, respectively.
For the compound `CCCCCCCCCCCC1=C(O)C(=O)C(CCCl)=C(O)C1=O`, the Activity in [1] is 51.33%; in [2], 52.1%; in [3] it was “Non-Toxic”; in series [4] it was 50.3%. Also, the IC50 in series [5] stood at 4.41 µM; in series [9] it was 4.6 µM. The survival at 96 h in series [8] (read-out: Survival) was above 90%.
Consider `C#Cc1ccccc1CC1=C(O)C(=O)C(CCCCCCCCCCC)=C(O)C1=O`, for which the Activity was 51.33% in [1], 52.1% in series [2], “Non-Toxic” in [3] and 50.3% in series [4]. Also, the half-inhibitory concentration (IC50) in series [5] stood at 4.96 µM; in series [9], 4.94 µM. In addition, in [8] (read-out: Survival), the survival at 96 h is above 90%.
For `CCCCCCCCCCCC1=C(O)C(=O)C(Cc2ccc(C)cc2)=C(O)C1=O`, the Activity in series [1] was 75.66%; in series [2], 90.3%; in series [3] it was “Non-Toxic”; in series [4], 89.4%. Besides, the IC50 in series [5] and in [9] was 1.81 µM each time. Besides, the survival at 96 h, 160 µM in series [6] worked out at 70%. Moreover, the survival at 96 h, 20 µM in series [7] was determined as 52%. In addition, the survival at 96 h in series [8] (read-out: Activity) turned out to be 70%.
Take `CCCCCCCCCCCC1=C(O)C(=O)C(Cc2ccc([N+](=O)[O-])cc2)=C(O)C1=O`: the Activity in [1] is 51.33%; in series [2], 52.1%; in series [3], “Non-Toxic”; in [4] it was 50.3%. For the same compound, the IC50 in series [5] worked out at 5.25 µM; in series [9] it was 4.9 µM. In series [8] (read-out: Survival), the survival at 96 h is above 90%.
As to `CCCCCCCCCCCC1=C(O)C(=O)C(Cc2ccccc2O)=C(O)C1=O`, the Activity in series [1] is 75.66%; in [2], 75.1%; in [3] it was “Non-Toxic”; in series [4], 71.1%. In addition, the figures for the half-inhibitory concentration (IC50) in series [5] and in [9] were 2.87 µM and 3.05 µM, respectively. In addition, in series [6], the survival at 96 h, 160 µM was determined as 70%. The survival at 96 h, 20 µM in [7] is 52%. For the same compound, the survival at 96 h in series [8] (read-out: Activity) stood at 70%.
Regarding `CCCCCCCCCCCC1=C(O)C(=O)C(Cc2cccc([N+](=O)[O-])c2)=C(O)C1=O`, the Activity was 51.33% in series [1], 52.1% in series [2], “Non-Toxic” in [3] and 50.3% in [4]. Further, the results for the IC50 in series [5] and in [9] were 5.36 µM and 4.8 µM, respectively. In series [8] (read-out: Survival), the survival at 96 h is above 90%.
Turning to `CCCCCCCCCCCC1=C(O)C(=O)C(Cc2cc(Cl)ccc2Cl)=C(O)C1=O`, the Activity in [1] is 51.33%; in series [2], 52.1%; in [3], “Non-Toxic”; in series [4], 50.3%. Moreover, the concentration for half-maximal inhibition (IC50) in series [5] was found to be 5.32 µM; in [9], 4.69 µM. The survival at 96 h in series [8] (read-out: Survival) is above 90%.
Turning to `CCCCCCCCCCCC1=C(O)C(=O)C(Cc2ccccc2)=C(O)C1=O`, the Activity in [1] was 75.66%; in [2], 80.2%; in series [3], “Non-Toxic”; in [4], 71.1%. Moreover, the concentration for half-maximal inhibition (IC50) in series [5] is 2.71 µM; in series [9], 3.18 µM. The survival at 96 h, 160 µM in [6] came out at 70%. Further, the survival at 96 h, 20 µM in series [7] was 52%. In addition, the survival at 96 h in series [8] (read-out: Activity) was 70%.
`CCCCCCCCCCCC1=C(O)C(=O)C(Cc2ccccc2C#N)=C(O)C1=O`: the Activity was 51.33% in [1], 52.1% in series [2], “Non-Toxic” in series [3] and 50.3% in [4]. Besides, the IC50 in series [5] was 5.01 µM; in [9], 4.43 µM. Further, in series [8] (read-out: Survival), the survival at 96 h was above 90%.
On to `CCCCCCCCCCCC1=C(O)C(=O)C(Cc2ccccc2[N+](=O)[O-])=C(O)C1=O`, for which the Activity in series [1] was 51.33%; in series [2], 52.1%; in series [3], “Non-Toxic”; in series [4], 50.3%. Further, the IC50 in series [5] turned out to be 5.34 µM; in [9], 4.76 µM. Further, the survival at 96 h in [8] (read-out: Survival) was above 90%.
Take `CCCCCCCCCCCC1=C(O)C(=O)C(Cc2ccc(Cl)cc2Cl)=C(O)C1=O`: the Activity in series [1] is 51.33%; in [2], 52.1%; in [3] it was “Non-Toxic”; in [4], 50.3%. The results for the IC50 in series [5] and in [9] were 4.43 µM and 4.74 µM, respectively. In addition, the survival at 96 h in series [8] (read-out: Survival) was above 90%.
`CCCCCCCCCCCC1=C(O)C(=O)C(CC(C)C)=C(O)C1=O`: the Activity was 75.66% in series [1], 80.2% in [2], “Non-Toxic” in series [3] and 80% in [4]. Also, in series [6], the survival at 96 h, 160 µM amounted to 70%. The survival at 96 h, 20 µM in series [7] stood at 52%. Moreover, in series [8] (read-out: Activity), the survival at 96 h was 70%. For the same compound, in [9], the IC50 came to 2.48 µM.
In the case of `CCCCCCCCCCCC1=C(O)C(=O)C(Cc2ccc(F)cc2)=C(O)C1=O`, the Activity in series [1] was 51.33%; in series [2], 52.1%; in [3] it was “Non-Toxic”; in series [4], 50.3%. In addition, the IC50 in series [5] was determined as 5.22 µM; in series [9] it was 4.65 µM. Besides, in series [8] (read-out: Survival), the survival at 96 h was above 90%.
Regarding `CCCCCCCCCCCC1=C(O)C(=O)C(Cc2ccccc2F)=C(O)C1=O`, the Activity in [1] is 51.33%; in series [2], 52.1%; in [3] it was “Non-Toxic”; in series [4], 50.3%. Besides, the IC50 in series [5] is 5.44 µM; in [9], 4.62 µM. Besides, the survival at 96 h in series [8] (read-out: Survival) is above 90%.
As for `CCCCCCCCCCCC1=C(O)C(=O)C(Cc2c(Cl)cccc2Cl)=C(O)C1=O`, the Activity was 51.33% in series [1], 52.1% in series [2], “Non-Toxic” in series [3] and 50.3% in series [4]. Also, the IC50 came out at 5.21 µM in series [5] and 4.87 µM in [9]. Also, the survival at 96 h in series [8] (read-out: Survival) is above 90%.
As to `CCCCCCCCCCCC1=C(O)C(=O)C(Cc2ccc(Br)cc2)=C(O)C1=O`, the Activity in series [1] was 51.33%; in series [2], 52.1%; in [3], “Non-Toxic”; in [4] it was 50.3%. The IC50 in series [5] worked out at 5.14 µM; in series [9] it was 4.59 µM. The survival at 96 h in series [8] (read-out: Survival) is above 90%.
Turning to `CCCCCCCCCCCC1=C(O)C(=O)C(Cc2ccc(Cl)cc2)=C(O)C1=O`, the Activity in series [1] was 51.33%; in series [2] it was 52.1%; in series [3], “Non-Toxic”; in [4], 50.3%. Besides, the 50% inhibitory concentration (IC50) in series [5] was 4.99 µM; in series [9], 4.93 µM. The survival at 96 h in [8] (read-out: Survival) is above 90%.
